Assay [1] deals with 3-phosphoinositide-dependent protein kinase 1 (Homo sapiens) (UniProt O15530). The assay is described as follows: Inhibition of PDK1 (unknown origin) at 10 uM using [33P]-ATP after 20 to 40 mins by scintillation counting method.
Assay [2] concerns MCF7. The assay is described as follows: Induction of apoptosis in human MCF7 cells assessed as viable cells level at 10 uM incubated for 24 hrs by Annexin V PI/FITC staining based flow cytometry (reference value: 72.3%). The format is functional.
In assay [3] the target is Mitogen-activated protein kinase kinase kinase 5 (Homo sapiens) (UniProt Q99683). Put plainly: Inhibition of ASK1 (unknown origin) at 10 uM using [33P]-ATP after 20 to 40 mins by scintillation counting method.
The subject of assay [4] is MCF7. The assay is described as follows: Induction of apoptosis in human MCF7 cells assessed as early apoptotic cells level at 5 uM incubated for 24 hrs by Annexin V PI/FITC staining based flow cytometry (reference value: 17.4%). Format: functional. (A flow cytometer gives signals particle by particle.)
For assay [5], the system named is MCF7. The assay is described as follows: Induction of apoptosis in human MCF7 cells assessed as late apoptotic cells level at 10 uM incubated for 24 hrs by Annexin V PI/FITC staining based flow cytometry (reference value: 9%). Format: functional.
The target in assay [6] is T1, Prostaglandin G/H synthase 1 (Ovis aries, UniProt P05979).
T1 sequence (P05979 whole entry): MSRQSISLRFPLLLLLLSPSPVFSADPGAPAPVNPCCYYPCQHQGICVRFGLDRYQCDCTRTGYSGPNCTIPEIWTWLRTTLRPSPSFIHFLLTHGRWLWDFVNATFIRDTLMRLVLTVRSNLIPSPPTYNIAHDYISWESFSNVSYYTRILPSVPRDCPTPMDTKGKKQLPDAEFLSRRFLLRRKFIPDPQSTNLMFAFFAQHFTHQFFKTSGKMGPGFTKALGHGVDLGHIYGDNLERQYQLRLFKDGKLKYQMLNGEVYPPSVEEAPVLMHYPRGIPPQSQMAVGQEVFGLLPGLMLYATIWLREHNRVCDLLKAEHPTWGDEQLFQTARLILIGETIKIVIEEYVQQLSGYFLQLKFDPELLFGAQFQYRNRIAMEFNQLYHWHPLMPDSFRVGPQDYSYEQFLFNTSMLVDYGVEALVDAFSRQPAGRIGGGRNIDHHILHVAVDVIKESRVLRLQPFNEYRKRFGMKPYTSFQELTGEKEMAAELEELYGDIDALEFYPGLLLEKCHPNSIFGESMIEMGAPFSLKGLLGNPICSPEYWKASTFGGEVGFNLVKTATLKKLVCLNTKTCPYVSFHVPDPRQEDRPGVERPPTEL
The assay is described as follows: Inhibition of ovine COX1 assessed as reduction in PGH2 formation by measuring PGF2alpha by colorimetric assay. Put shortly: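 Colorimetric COX inhibitor screening kit run per the manufacturer, using ovine COX-1. IC50 calculated from three determinations.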

For assay [7], the system named is MCF7. Put plainly: Induction of apoptosis in human MCF7 cells assessed as late apoptotic cells level at 5 uM incubated for 24 hrs by Annexin V PI/FITC staining based flow cytometry (reference value: 9%). The format is functional.
The test system of assay [8] is MCF7. The assay is described as follows: Induction of apoptosis in human MCF7 cells assessed as early apoptotic cells level at 1 uM incubated for 24 hrs by Annexin V PI/FITC staining based flow cytometry (reference value: 17.4%). Format: functional.
Assay [9] deals with Ephrin type-A receptor 1 (Homo sapiens) (UniProt P21709). The assay is described as follows: Inhibition of EPHA1 (unknown origin) at 10 uM using [33P]-ATP after 20 to 40 mins by scintillation counting method.
Assay [10] has as its target cGMP-dependent protein kinase 1 (Homo sapiens) (UniProt Q13976). Put plainly: Inhibition of PRKG1 (unknown origin) at 10 uM using [33P]-ATP after 20 to 40 mins by scintillation counting method.
Assay [11] concerns MCF7. The assay is described as follows: Induction of cell cycle arrest in human MCF7 cells assessed as increase in accumulation at G2/M phase at 10 uM by propidium iodide staining based flow cytometry relative to untreated control. Format: functional. Put shortly:
(§1)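 MCF-7 seeded at 1×10^5 cells/well and attached overnight, then given 0, 1, 5 or 10 µM for 24 h. Cells pooled, fixed overnight in 70% ice-cold ethanol, treated with RNase A and stained with PI. Flow cytometry on 20000 events with doublets gated out. Mean ± S.D. (n = 3). Compared with DMSO vehicle by one-way ANOVA with Dunnett's test.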

Assay [12] relates to MCF7. Put plainly: Induction of apoptosis in human MCF7 cells assessed as late necrosis cells level at 10 uM incubated for 24 hrs by Annexin V PI/FITC staining based flow cytometry (reference value: […]). The format is functional.
For assay [13], the target named is Vascular endothelial growth factor receptor 1 (Homo sapiens) (UniProt P17948). The assay is described as follows: Inhibition of FLT1 (unknown origin) at 10 uM using [33P]-ATP after 20 to 40 mins by scintillation counting method.
Assay [14] concerns MCF7. The assay is described as follows: Induction of apoptosis in human MCF7 cells assessed as viable cells level at 1 uM incubated for 24 hrs by Annexin V PI/FITC staining based flow cytometry (reference value: 72.3%). Format: functional.
Assay [15] deals with MCF7. Put plainly: Induction of cell cycle arrest in human MCF7 cells assessed as increase in accumulation at S phase at 5 and 10 uM by propidium iodide staining based flow cytometry relative to untreated control. The format is functional. In outline: as §1
Assay [16] concerns the target Serine/threonine-protein kinase Nek1 (Homo sapiens) (UniProt Q96PY6). The assay is described as follows: Inhibition of NEK1 (unknown origin) at 10 uM using [33P]-ATP after 20 to 40 mins by scintillation counting method.
Another assay deals with Hep 3B2. Put plainly: Growth inhibition of human Hep3B cells by MTT assay. The format is functional, cell-based. Put shortly: (§2)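 MTT viability. Cells seeded for 24 h, then exposed to compound for 48 h in DMEM/F-12 or DMEM with 5% FBS. Vehicle controls received matching DMSO. MTT added at 0.5 mg/mL for 3 h at 37 °C. Formazan dissolved in DMSO and absorbance read at 570 nm.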
(Tetrazolium dyes change colour on reduction, which living cells bring about.)

Assay [17] has as its system MCF7. Put plainly: Induction of apoptosis in human MCF7 cells assessed as late necrosis cells level at 5 uM incubated for 24 hrs by Annexin V PI/FITC staining based flow cytometry (reference value: […]). Format: functional.
The target of assay [18] is AMP-activated protein kinase (AMPK) alpha-1/beta-1/gamma-1 (Homo sapiens) (UniProt P54619+Q9Y478+Q13131). Put plainly: Inhibition of AMPK alpha1/beta1/gamma1 (unknown origin) at 10 uM using [33P]-ATP after 20 to 40 mins by scintillation counting method. Format: protein-complex assay.
Assay [19] concerns the target Tyrosine-protein kinase Blk (Homo sapiens) (UniProt P51451). Put plainly: Inhibition of BLK (unknown origin) at 10 uM using [33P]-ATP after 20 to 40 mins by scintillation counting method.
In assay [20] the target is Serine/threonine-protein kinase Sgk1 (Homo sapiens) (UniProt O00141). Put plainly: Inhibition of SGK1 (unknown origin) at 10 uM using [33P]-ATP after 20 to 40 mins by scintillation counting method.
Assay [21] addresses Ribosomal protein S6 kinase alpha-5 (Homo sapiens) (UniProt O75582). The assay is described as follows: Inhibition of MSK1 (unknown origin) at 10 uM using [33P]-ATP after 20 to 40 mins by scintillation counting method.
Assay [22] deals with MCF7. The assay is described as follows: Induction of apoptosis in human MCF7 cells assessed as late necrosis cells level at 1 uM incubated for 24 hrs by Annexin V PI/FITC staining based flow cytometry (reference value: […]). Format: functional.
Assay [23] deals with MCF7. Put plainly: Growth inhibition of human MCF7 cells by MTT assay. Format: functional, cell-based. In outline: as §2

Active and inactive are the calls of the source. No cut-off for these calls is given here.

Sequence of AMP-activated protein kinase (AMPK) alpha-1/beta-1/gamma-1 (Homo sapiens) (P54619 whole entry): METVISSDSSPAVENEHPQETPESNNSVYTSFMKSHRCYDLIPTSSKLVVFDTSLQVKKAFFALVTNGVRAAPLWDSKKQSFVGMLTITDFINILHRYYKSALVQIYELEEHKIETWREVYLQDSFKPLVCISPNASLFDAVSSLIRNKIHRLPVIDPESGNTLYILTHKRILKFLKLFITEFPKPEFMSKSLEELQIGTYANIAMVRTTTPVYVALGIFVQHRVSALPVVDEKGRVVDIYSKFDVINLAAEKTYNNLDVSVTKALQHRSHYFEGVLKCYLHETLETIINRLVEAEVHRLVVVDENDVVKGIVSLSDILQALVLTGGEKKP
Sequence of AMP-activated protein kinase (AMPK) alpha-1/beta-1/gamma-1 (Homo sapiens) (Q13131 whole entry partner): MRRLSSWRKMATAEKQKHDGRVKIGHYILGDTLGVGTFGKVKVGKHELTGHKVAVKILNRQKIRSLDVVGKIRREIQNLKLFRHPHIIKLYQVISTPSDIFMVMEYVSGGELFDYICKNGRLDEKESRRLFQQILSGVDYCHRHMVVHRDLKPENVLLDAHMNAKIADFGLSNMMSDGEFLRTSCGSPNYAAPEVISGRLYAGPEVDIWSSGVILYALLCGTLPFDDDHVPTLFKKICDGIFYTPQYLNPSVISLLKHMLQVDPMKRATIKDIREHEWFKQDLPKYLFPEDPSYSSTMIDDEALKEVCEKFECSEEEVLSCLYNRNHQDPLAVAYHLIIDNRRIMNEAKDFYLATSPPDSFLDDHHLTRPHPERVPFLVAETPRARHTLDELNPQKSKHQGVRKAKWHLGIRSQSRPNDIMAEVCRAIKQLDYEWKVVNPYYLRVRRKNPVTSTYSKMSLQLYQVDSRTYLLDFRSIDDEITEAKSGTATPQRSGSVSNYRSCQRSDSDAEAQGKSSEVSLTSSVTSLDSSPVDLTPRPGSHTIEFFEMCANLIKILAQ
Sequence of AMP-activated protein kinase (AMPK) alpha-1/beta-1/gamma-1 (Homo sapiens) (Q9Y478 2-270 partner limits assumed): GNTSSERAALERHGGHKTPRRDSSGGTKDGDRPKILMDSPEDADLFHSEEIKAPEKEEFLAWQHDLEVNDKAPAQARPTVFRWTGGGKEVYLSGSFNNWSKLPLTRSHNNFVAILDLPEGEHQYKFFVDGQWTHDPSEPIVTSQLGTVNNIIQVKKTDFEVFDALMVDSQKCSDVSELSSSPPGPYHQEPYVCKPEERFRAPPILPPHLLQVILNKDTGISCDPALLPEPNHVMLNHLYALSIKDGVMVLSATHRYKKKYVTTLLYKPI
Sequence of cGMP-dependent protein kinase 1 (Homo sapiens) (Q13976 whole entry): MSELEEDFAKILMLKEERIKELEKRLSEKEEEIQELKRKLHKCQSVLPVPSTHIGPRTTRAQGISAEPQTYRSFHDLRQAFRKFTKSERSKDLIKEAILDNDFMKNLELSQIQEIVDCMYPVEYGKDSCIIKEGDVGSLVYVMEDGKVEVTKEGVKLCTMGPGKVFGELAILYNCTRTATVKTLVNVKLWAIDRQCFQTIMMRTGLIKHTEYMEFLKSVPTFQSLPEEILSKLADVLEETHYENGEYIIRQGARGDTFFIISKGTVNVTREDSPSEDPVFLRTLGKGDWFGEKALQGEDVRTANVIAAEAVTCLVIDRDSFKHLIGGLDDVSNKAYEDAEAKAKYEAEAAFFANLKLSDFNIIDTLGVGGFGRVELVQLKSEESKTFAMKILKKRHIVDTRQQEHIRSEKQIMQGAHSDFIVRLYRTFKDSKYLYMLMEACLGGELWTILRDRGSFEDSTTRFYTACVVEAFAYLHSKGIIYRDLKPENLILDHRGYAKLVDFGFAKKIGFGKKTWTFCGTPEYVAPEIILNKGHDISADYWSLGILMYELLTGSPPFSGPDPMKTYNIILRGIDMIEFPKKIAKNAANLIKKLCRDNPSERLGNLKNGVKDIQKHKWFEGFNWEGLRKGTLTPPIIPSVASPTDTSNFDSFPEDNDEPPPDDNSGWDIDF
Sequence of Mitogen-activated protein kinase kinase kinase 5 (Homo sapiens) (Q99683 whole entry): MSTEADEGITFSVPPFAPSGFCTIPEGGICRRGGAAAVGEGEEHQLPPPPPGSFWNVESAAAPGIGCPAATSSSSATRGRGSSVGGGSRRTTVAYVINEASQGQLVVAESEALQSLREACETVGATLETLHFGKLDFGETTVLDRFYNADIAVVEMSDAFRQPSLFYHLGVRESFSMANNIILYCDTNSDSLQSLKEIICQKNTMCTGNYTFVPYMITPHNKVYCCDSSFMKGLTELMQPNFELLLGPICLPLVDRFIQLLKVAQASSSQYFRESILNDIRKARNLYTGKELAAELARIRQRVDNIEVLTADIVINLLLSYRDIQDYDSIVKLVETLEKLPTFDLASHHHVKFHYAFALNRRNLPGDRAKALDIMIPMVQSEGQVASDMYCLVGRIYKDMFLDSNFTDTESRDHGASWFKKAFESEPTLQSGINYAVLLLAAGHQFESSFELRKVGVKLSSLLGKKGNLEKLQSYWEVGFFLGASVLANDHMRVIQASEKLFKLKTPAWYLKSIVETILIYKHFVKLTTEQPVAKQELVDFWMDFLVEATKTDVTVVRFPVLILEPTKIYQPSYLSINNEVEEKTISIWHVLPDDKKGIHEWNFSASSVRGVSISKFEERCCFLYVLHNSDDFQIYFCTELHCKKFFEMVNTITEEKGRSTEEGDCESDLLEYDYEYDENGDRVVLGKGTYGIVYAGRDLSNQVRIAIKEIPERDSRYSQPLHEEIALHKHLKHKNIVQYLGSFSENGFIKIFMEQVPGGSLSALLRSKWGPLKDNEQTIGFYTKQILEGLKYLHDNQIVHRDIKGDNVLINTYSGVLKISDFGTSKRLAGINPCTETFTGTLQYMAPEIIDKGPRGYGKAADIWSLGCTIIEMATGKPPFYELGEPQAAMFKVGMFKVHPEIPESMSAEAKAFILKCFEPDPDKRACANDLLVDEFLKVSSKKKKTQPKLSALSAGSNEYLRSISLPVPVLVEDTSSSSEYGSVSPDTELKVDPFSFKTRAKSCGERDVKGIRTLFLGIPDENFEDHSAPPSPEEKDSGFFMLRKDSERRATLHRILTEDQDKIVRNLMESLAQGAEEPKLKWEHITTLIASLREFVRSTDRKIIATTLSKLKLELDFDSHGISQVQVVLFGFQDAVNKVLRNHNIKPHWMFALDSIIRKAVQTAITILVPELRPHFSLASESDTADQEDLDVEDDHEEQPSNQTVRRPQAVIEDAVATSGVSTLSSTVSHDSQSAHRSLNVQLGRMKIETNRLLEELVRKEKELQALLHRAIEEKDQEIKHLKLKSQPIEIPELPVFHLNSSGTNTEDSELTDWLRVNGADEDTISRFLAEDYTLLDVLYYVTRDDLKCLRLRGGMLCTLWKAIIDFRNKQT
Sequence of Vascular endothelial growth factor receptor 1 (Homo sapiens) (P17948 whole entry): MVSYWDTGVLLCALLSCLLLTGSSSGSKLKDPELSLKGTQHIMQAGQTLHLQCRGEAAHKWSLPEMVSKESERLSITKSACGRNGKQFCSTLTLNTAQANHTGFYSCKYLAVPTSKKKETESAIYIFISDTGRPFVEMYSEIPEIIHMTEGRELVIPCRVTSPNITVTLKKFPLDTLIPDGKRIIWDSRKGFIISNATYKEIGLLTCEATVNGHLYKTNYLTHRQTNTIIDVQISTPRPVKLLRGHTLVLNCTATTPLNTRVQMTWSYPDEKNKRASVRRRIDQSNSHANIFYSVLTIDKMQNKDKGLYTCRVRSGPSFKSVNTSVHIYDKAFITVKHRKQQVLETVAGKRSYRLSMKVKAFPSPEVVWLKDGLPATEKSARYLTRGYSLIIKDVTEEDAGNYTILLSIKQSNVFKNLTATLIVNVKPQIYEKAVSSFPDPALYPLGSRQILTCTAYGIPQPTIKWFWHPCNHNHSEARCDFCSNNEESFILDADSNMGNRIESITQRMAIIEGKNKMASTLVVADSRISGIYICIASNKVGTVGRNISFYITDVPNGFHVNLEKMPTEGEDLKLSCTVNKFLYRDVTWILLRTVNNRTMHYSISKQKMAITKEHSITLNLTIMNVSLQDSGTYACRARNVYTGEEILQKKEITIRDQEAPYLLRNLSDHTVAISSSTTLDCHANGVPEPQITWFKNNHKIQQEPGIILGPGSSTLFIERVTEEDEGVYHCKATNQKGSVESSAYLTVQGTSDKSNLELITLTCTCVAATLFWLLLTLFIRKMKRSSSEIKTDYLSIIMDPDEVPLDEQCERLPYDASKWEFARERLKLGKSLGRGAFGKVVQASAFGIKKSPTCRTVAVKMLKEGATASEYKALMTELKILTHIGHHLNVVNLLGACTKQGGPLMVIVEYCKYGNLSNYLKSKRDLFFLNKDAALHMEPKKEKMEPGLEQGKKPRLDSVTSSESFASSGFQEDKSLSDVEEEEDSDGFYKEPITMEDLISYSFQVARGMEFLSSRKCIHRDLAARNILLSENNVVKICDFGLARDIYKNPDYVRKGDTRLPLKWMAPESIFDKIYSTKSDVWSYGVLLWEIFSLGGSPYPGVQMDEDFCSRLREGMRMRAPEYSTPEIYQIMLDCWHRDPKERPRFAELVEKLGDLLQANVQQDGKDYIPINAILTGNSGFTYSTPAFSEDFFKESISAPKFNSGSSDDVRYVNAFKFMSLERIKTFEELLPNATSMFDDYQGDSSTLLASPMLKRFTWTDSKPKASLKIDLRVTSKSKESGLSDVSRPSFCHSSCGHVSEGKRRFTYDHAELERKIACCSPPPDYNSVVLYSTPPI
Sequence of Tyrosine-protein kinase Blk (Homo sapiens) (P51451 2-505 limits assumed): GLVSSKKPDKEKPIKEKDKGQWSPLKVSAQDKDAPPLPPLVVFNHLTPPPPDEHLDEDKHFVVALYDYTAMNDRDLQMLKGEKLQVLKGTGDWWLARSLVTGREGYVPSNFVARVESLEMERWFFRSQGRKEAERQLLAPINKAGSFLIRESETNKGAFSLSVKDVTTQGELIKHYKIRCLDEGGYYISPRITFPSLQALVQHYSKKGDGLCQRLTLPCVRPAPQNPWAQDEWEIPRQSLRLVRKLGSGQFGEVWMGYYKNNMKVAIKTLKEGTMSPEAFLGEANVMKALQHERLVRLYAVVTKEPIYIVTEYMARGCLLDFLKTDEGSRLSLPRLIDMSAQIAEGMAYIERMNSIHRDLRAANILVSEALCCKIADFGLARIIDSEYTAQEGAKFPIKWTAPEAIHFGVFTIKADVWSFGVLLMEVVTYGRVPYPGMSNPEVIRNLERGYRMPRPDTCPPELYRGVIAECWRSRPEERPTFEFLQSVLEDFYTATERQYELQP

For orientation: inhibition means the change of the read-out against control, counted positive when it falls. Usually IC50 stands for the concentration needed to halve the response being measured. In the case of `Cc1ccc(NC(=O)c2c(N=Cc3ccc4ccccc4c3)c(C#N)c3n2CCC3)cc1`, the inhibition was -27% in assay [1]; -19% in assay [3]; -37% in [9]; -4% in assay [10]; -10% in [13]; 8% in [16]. In addition, the inhibition in assay [18] was -11%; in assay [19], -16%; in assay [20] it was -16%; in assay [21] it was -43%. The Activity in the assay on MCF7 [2] worked out at 62.1%; with MCF7 [4], 23.5%; with MCF7 [5] it was 12.9%; with MCF7 [7], 8.5%; in the assay with MCF7 [8], 16.3%; in the assay with MCF7 [12], 0.8%. Further, the Activity in the assay with MCF7 [14] is on record as 72.2%; with MCF7 [17] it was 1.1%; with MCF7 [22], 0.8%. For the same compound, the results for the IC50 (in assay [6]; in the assay on Hep 3B2; in the assay with MCF7 [23]) were 12 µM, 8.69 µM and 7.76 µM, respectively. The result in the assay with MCF7 [11] and in the assay on MCF7 [15] was Active.
